Screens: PubChem, several laboratories
FAS-TE inh: FAS thioesterase domain inhibitors, primary screen, biochemical, fluorescence intensity, uHTS; recombinant FAS-TE, OMFH fluorogenic substrate, fluorescence endpoint; inhibition, % at 15 µM; Fatty acid synthase (Homo sapiens), P49327; AID 602261, 2012; 360,000 compounds, 0.67% hits;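 active = compounds whose normalised, plate-corrected inhibition of enzyme fluorescence in the single-dose primary screen is 50% or more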;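 note: 0% = DMSO with enzyme and 100% = substrate without enzyme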
Calpain2 inh: inhibitors of pig calpain II, primary screen, biochemical, fluorogenic peptide substrate, 1536-well; purified calpain II, 30 min; inhibition, % at 16 µM; 220,000 compounds, 0.37% hits;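 active = inhibition above about 50%, limit read from the data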
Runt-SMMHC FRET: inhibitors of RUNX1 Runt–CBFb-SMMHC binding, primary screen, biochemical, FRET, Cerulean-Runt, Venus-CBFb-SMMHC, uHTS. Runt-related transcription factor 1 (Homo sapiens) + Core-binding factor subunit beta …. Cerulean-Runt/Venus-CBFb-SMMHC FRET ratio 530/480, 1 h. inhibition, % at 20 µM. 220,000 compounds, 0.74% hits. AID 1434, 2008;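 active = mean inhibition across duplicate retests at 20 µM reaching about 50%, limit read from the data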;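 note: 0% = DMSO wells and 100% = wells with excess untagged CBFb-SMMHC; inhibitors lower the FRET ratio by blocking Runt binding to CBFb-SMMHC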
Target sequence (Q01196 whole entry, looked up): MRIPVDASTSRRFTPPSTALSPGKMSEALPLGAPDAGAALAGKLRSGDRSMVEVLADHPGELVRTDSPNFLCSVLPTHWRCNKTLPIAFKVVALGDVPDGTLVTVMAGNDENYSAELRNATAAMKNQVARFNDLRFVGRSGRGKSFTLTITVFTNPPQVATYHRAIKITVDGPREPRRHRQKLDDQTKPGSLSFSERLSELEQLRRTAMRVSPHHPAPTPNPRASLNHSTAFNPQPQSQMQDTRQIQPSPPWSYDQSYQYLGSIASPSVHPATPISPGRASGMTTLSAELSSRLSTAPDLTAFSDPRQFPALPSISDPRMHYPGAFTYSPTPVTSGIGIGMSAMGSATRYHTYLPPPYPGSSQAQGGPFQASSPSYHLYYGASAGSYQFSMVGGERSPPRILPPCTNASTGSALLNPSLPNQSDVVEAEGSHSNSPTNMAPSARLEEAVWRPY
Target sequence (Q13951 whole entry, looked up): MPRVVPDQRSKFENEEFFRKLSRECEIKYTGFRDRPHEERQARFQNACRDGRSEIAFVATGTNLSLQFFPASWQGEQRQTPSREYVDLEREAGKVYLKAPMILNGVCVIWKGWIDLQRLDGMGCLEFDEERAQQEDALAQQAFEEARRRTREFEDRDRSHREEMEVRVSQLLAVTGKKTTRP
RanGTP-Imp inh: inhibitors of RanGTP-importin-beta interaction, primary screen, biochemical, FRET, CFP-Ran, YFP-importin-beta, homogeneous; cell-free CFP-Ran/YFP-importin-beta FRET ratio; inhibition, % (no concentration beside the values); 300,000 compounds, 1.1% hits; Ran GTPase (GTP-bound) - importin-beta complex; AID 2216, 2009;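 active = more than half of the replicate wells show a fall in the fluorescence ratio signal beyond about 16%, limit read from the data, passing the limit was not always enough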;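 note: 0% = DMSO wells and 100% = Ran loaded with GDP instead of GTP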
Runt-CBFb FRET: inhibitors of RUNX1 Runt–CBFb binding, primary screen, biochemical, FRET, Cerulean-Runt, Venus-CBFb, uHTS | Runt-related transcription factor 1 (Homo sapiens) + Core-binding factor subunit beta … | 220,000 compounds, 0.46% hits | Cerulean-Runt/Venus-CBFb FRET ratio 530/480, 1 h | inhibition, % at 20 µM;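 active = inhibition over about 50% at 20 µM in the single-dose screen, limit read from the data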;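 note: 0% = DMSO wells and 100% = excess unlabeled CBFb competitor control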
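Measured by: fluorescence energy transfer, 422 nm excitation, 530/480 nm emission; test system: Cerulean-tagged RUNX1 Runt domain (FRET donor) fusion protein; buffer or medium: Tris pH 7.5 buffer with BSA; compound: one dose, 20 µM compound, 1% DMSO; times: two 1 h room-temperature incubations shielded from light; benchmarks: unlabeled CBFb 5 µM, positive control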
FAS-TE inh conf: FAS thioesterase domain inhibitors, confirmation, biochemical, fluorescence intensity, single concentration | shares compounds with FAS-TE inh | recombinant FAS-TE, OMFH fluorogenic substrate | inhibition, % at 15 µM | 2,300 compounds, 45% hits | AID 624325, 2012;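 active = compounds inhibiting the enzyme by at least 50% at 15 µM in any one of the replicates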;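 note: 0% = enzyme with DMSO only and 100% = wells lacking enzyme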
* hit, by the source's call. Rows were chosen to be rich in hits. Some 2.1% of all compounds tested hit in one or more screens of this group.

For CC(=O)N1N=C(c2cccc([N+](=O)[O-])c2)OC1c1ccc(Br)cc1 (stereo unspecified) the results were FAS-TE inh 51*, Calpain2 inh 2, Runt-SMMHC FRET 0, RanGTP-Imp inh -1, Runt-CBFb FRET -2 and FAS-TE inh conf 20.
`O=C(C/C=N\OCc1ccc([N+](=O)[O-])cc1)Nc1ccc(Br)cc1` gave FAS-TE inh 55*, Calpain2 inh 18, Runt-SMMHC FRET -1, RanGTP-Imp inh 5, Runt-CBFb FRET 0 and FAS-TE inh conf 57*.
Screening O=C(COc1ccc(S(=O)(=O)N2CCCC2)cc1Cl)NCc1cccnc1 returned FAS-TE inh -1 and RanGTP-Imp inh 3.
Cc1ccc(C(=O)N/C(=C\c2cccs2)C(=O)NCCCn2ccnc2)cc1 was read as FAS-TE inh -13, Calpain2 inh 0, Runt-SMMHC FRET 4, RanGTP-Imp inh 5 and Runt-CBFb FRET 0.
Screening CCc1ccc(S(=O)(=O)c2nnn3c2nc(N2CCOCC2)c2ccccc23)cc1 returned FAS-TE inh 60*, RanGTP-Imp inh 2 and FAS-TE inh conf 36*.
COc1ccccc1-c1cc(SC)c(C#N)c(=O)o1 was read as FAS-TE inh 55*, Calpain2 inh -24, Runt-SMMHC FRET -64, RanGTP-Imp inh -18, Runt-CBFb FRET 1 and FAS-TE inh conf 47*.
O=C(NCCCO)c1ccc2[nH]c3c(c2c1)CCCC3 was read as FAS-TE inh -6, Calpain2 inh -11, Runt-SMMHC FRET 1, RanGTP-Imp inh 11 and Runt-CBFb FRET 3.
For COc1ccc(C2=NN(CN3C(=O)C(=O)c4ccccc43)C(c3cccc([N+](=O)[O-])c3)C2)cc1 (stereo unspecified) the results were FAS-TE inh 60*, Calpain2 inh -54, Runt-SMMHC FRET -5, RanGTP-Imp inh 1, Runt-CBFb FRET 0 and FAS-TE inh conf 60*.
Screening Cc1cc(S(=O)(=O)Nc2ccc3cn[nH]c3c2)c(C)cc1Cl returned FAS-TE inh 6 and RanGTP-Imp inh 1.
For COC(=O)c1ccc(C2C(C#N)=C(N)Oc3cc(O)ccc32)cc1 (stereo unspecified) the results were FAS-TE inh 12 and RanGTP-Imp inh -23.
COc1ccc(/C=N/Nc2nc(Nc3ccccc3)nc(N3CCCCC3)n2)c(OC)c1 was read as FAS-TE inh 50*, Calpain2 inh 5, Runt-SMMHC FRET 2, RanGTP-Imp inh -2, Runt-CBFb FRET 1 and FAS-TE inh conf 23.
For CCOC(=O)CN(C(=O)COc1nc(-c2ccccc2)cc(C)c1C#N)c1ccccc1 the results were FAS-TE inh 59*, Calpain2 inh -20, Runt-SMMHC FRET -1, RanGTP-Imp inh 1, Runt-CBFb FRET -2 and FAS-TE inh conf 30.
Cc1ccc(-c2nnc(NCc3nc4ccccc4[nH]3)c3ccccc23)cc1S(=O)(=O)N1CCCCC1 was read as FAS-TE inh 69*, Calpain2 inh -89, Runt-SMMHC FRET 2, RanGTP-Imp inh 0, Runt-CBFb FRET -1 and FAS-TE inh conf 21.
`Cc1ccc(C(=O)O)cc1NC(=O)CSc1nnc(-c2ccccc2F)n1C1CCCCC1` gave FAS-TE inh -7.
`O=C(Nc1nc(-c2ccc(F)c(F)c2)cs1)c1cc([N+](=O)[O-])ccc1N1CCOCC1` gave FAS-TE inh 55*, Calpain2 inh -19, Runt-SMMHC FRET -6, RanGTP-Imp inh inconclusive, Runt-CBFb FRET 0 and FAS-TE inh conf 29.
Screening O=C(/C=C/c1cccc([N+](=O)[O-])c1)NCCSCc1cccc(Cl)c1 returned FAS-TE inh 58*, Calpain2 inh 13, Runt-SMMHC FRET -4, RanGTP-Imp inh -5, Runt-CBFb FRET -1 and FAS-TE inh conf 66*.
For COc1cccc(NC(=O)COc2ccc(C(=S)N3CCN(C)CC3)cc2OC)c1 the results were FAS-TE inh -3 and RanGTP-Imp inh -2.
Screening O=c1c2ccccc2nc2ccccn12 returned FAS-TE inh -4, Calpain2 inh inactive, Runt-SMMHC FRET 13, RanGTP-Imp inh -1 and Runt-CBFb FRET 4.
Cc1cc(NC(=O)Cn2c(=O)oc3ccccc32)no1 was read as FAS-TE inh -8.
Screening COc1ccc2c(c1)OC[C@H]1[C@H]2N2C(=O)c3cc(Cl)ccc3NC(=O)[C@@]2(C)[C@H]1c1ccccc1 returned FAS-TE inh 67* and FAS-TE inh conf 17.
Screening NNC(=O)C1SCCN1S(=O)(=O)c1ccc(Cl)cc1 (stereo unspecified) returned FAS-TE inh -5 and RanGTP-Imp inh -1.
`C=C(C)c1cccc(C(C)(C)NC(=O)Nc2ccc(OC)nc2)c1` gave FAS-TE inh 2 and RanGTP-Imp inh 10.
For c1ccc2c(N3CCCCC3)nc(N3CCCCC3)nc2c1 the results were FAS-TE inh 4, Calpain2 inh -9, Runt-SMMHC FRET -7, RanGTP-Imp inh 6 and Runt-CBFb FRET -1.
`COc1ccc(CC(=O)Oc2ccc(C(C)(C)C)cc2)cc1S(=O)(=O)N1CCOCC1` gave FAS-TE inh 60*, RanGTP-Imp inh -1 and FAS-TE inh conf 15.
Screening O=C1c2ccc(-c3ccc(F)cc3OCc3ccccc3)cc2S(=O)(=O)c2cccc(C(=O)N3CCCC3)c21 returned FAS-TE inh 62* and FAS-TE inh conf -1.
CC(=O)N1N=C(c2cccc([N+](=O)[O-])c2)OC1c1ccc(Cl)cc1Cl (stereo unspecified) was read as FAS-TE inh 53*, Calpain2 inh 39, Runt-SMMHC FRET -1, RanGTP-Imp inh -1 and FAS-TE inh conf 40.
For Cc1ccc2c(=O)n3c(nc2c1)C(Cc1ccccc1)NC(=O)c1cc2ccccc2cc1-3 (stereo unspecified) the results were FAS-TE inh 76* and FAS-TE inh conf 36.
